What all share (type): functional, cell-based
Test [1] has as its system chang liver. Description: Inhibition of cholesterol biosynthesis in human chang liver cells assessed as suppression of lanosterol. The procedure, abridged: (§1)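 Chang liver cells (ATCC CCL 13) seeded at 5×10^4 per 15-mm dish in MEM + 10% FBS; on day 2 washed, held 4 h in serum-free Hepatozyme-SFM, pretreated 2 h with compound, then labeled acetate (2.5 μCi/well) for 2 h. Cells lysed in 0.1 N NaOH, saponified (6% KOH/MeOH), nonsaponifiable lipids extracted in n-hexane, separated by TLC (C6H6-Me2CO 19:1), radioactive spots quantified by phosphor imaging.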

Test [2] deals with chang liver. Description: Inhibition of cholesterol biosynthesis in human chang liver cells assessed as suppression of cholesterol level. The essentials:
as §1

Test [3] can be described thus: (§2) Inhibition of cholesterol biosynthesis in human chang liver cells assessed as conversion of lanosterol into cholesterol. The procedure, abridged: as §1
Test [4] has as its system chang liver. The description is as §2. The essentials: as §1

Converted amounts (≈) assume the structure as drawn. The source made the active and inactive calls. The rule behind the calls is not given here.

Consider `CC[C@H](C)C(=O)O[C@H]1CCC=C2C=C[C@H](C)[C@H](CC[C@@H]3C[C@@H](O)CC(=O)O3)[C@H]21`, for which the outcome with chang liver [1] and in the test with chang liver [2] was Active.
Regarding `CCCCCCCCCCCCCCCCOC[C@@H](O)COP(=O)([O-])OCC[N+](C)(C)C`, the IC50 in test [3] came to 422 µg/mL (≈ 876 µM). Further, the Activity result in the test on chang liver [4] was “Dose-dependent effect”.
Consider `CCCCCCC1CC1CCCCCCCCCC(=O)OC[C@@H](O)COP(=O)([O-])OCC[N+](C)(C)C` (some centres not stated), for which the IC50 in test [3] stood at 60 µg/mL (≈ 112 µM). Further, the Activity entry with chang liver [4] is “Dose-dependent effect”. For the same compound, the outcome in the test on chang liver [1] was inactive.
For `CCCCCC/C=C\CCCCCCCCCCCC(=O)OC[C@@H](O)COP(=O)([O-])OCC[N+](C)(C)C`, the IC50 in test [3] was 21 µg/mL (≈ 38.2 µM). Moreover, the Activity entry in the test on chang liver [4] was “Dose-dependent effect”.
As for `CCCCCCCCCCCCCC/C=C\CCOC[C@@H](O)COP(=O)([O-])OCC[N+](C)(C)C`, the IC50 in test [3] worked out at 174 µg/mL (≈ 343 µM). The Activity result in the test with chang liver [4] was “Dose-dependent effect”.
The like results for `CCCCCCCCCCCCC/C=C\CCCOC[C@@H](O)COP(=O)([O-])OCC[N+](C)(C)C` were, in that order, 121 µg/mL (≈ 238 µM) and “Dose-dependent effect”.
Regarding `CCCCCC/C=C\CCCCCCCCCCOC[C@@H](O)COP(=O)([O-])OCC[N+](C)(C)C`, in test [3], the IC50 was 125 µg/mL (≈ 246 µM). Moreover, the Activity result in the test with chang liver [4] is “Dose-dependent effect”.
Regarding `CC(C)CCCCCCCCCCCCCCOC[C@@H](O)COP(=O)([O-])OCC[N+](C)(C)C`, the IC50 in test [3] stood at 320 µg/mL (≈ 646 µM). For the same compound, the Activity result with chang liver [4] is “Dose-dependent effect”.

The term IC50 denotes the point on the concentration scale where inhibition reaches its midpoint.

(Values after ChEMBL document CHEMBL1144142, “Lyso-PAF analogues and lysophosphatidylcholines from the marine sponge Spirastrella abata as inhibitors of cholesterol biosynthesis” (J Nat Prod, 1999).)
